Biological target: T1, Toll-like receptor 4 (Mus musculus) (UniProt Q9QUK6)
T1 sequence (whole entry): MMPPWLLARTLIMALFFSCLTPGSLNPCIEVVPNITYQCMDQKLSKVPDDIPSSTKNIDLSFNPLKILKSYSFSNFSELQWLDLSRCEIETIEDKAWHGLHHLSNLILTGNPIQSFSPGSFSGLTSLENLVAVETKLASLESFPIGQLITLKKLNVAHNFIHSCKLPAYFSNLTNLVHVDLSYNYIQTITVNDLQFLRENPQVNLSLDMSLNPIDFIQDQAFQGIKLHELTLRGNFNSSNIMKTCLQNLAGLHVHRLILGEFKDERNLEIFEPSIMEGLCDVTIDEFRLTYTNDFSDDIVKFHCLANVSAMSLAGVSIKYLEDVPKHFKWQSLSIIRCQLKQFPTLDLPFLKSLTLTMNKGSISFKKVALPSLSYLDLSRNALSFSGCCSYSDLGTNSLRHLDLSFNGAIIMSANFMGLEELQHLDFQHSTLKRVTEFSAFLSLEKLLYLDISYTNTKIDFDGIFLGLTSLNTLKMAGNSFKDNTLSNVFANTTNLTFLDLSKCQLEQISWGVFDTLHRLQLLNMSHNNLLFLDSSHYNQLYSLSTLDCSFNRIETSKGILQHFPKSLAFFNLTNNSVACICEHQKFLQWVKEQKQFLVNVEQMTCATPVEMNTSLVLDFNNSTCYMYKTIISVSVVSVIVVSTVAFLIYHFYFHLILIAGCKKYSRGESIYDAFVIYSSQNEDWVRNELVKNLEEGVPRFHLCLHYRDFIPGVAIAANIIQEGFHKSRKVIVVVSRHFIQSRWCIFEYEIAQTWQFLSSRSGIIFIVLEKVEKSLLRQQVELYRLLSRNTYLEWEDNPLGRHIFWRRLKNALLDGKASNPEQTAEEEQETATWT
Experiment: Activation of TLR4-mediated type 1 IFN release in C57BL/6 mouse BMDC cells assessed as IP10 level after overnight incubation by ELISA
Type: cell-based
Method in brief: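 Wild-type BMDC incubated overnight with graded concentrations, 0.5% DMSO vehicle; IP-10 in supernatants by ELISA as surrogate of type I IFN. Mean ± SEM of triplicates; two independent experiments.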

## O=C(CSc1nc2c([nH]c3ccccc32)c(=O)n1-c1ccccc1)NC1CCCCC1
  Activity: Dose-dependent effect
